Assays:
[1] = test system: HeLa; assay: Inhibitory concentration in HeLa cells; type: functional, cell-based; settings: Homo sapiens
In short: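 HeLa viability assay. Low-passage HeLa (passage 10–20) treated with compounds at 0, 1, 3, 10 and 100 µM; viability read out. Values given as mean with standard deviation, n = 4.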

[2] = test system: ZR-75-1; assay: Inhibitory concentration in ZR-75-1 cells; type: functional, cell-based; settings: Homo sapiens
In short: (§1)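 XTT viability: MCF7 grown in DMEM/10% FBS with 10^-10 M insulin, 1 mM pyruvate, glutamine; ZR75-1 in RPMI/10% FBS with HEPES, 1 mM pyruvate, glutamine. 1000 cells/well seeded in triplicate, compounds at final 0, 1, 10 and 100 µM for 3 days. Then XTT (1 mg/mL) with 0.025 mM PMS added for 4 h. OD450 read, blank wells subtracted.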

[3] = target: Bcl-2-like protein 1 (Homo sapiens, UniProt Q07817); assay: Inhibitory concentration against Bcl-xl
Bcl-2-like protein 1, sequence (Q07817 whole entry): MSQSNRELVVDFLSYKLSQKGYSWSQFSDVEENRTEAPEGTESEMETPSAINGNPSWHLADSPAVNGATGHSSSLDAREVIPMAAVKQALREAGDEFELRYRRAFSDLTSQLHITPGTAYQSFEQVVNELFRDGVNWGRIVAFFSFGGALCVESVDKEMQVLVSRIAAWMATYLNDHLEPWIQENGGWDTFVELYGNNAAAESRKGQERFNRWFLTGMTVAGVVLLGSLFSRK

[4] = test system: MCF7S; assay: Inhibitory concentration in MCF-7 cells; type: functional, cell-based; settings: Homo sapiens; in short: as §1

| Structure (SMILES) | IC50 [1] | IC50 [2] | IC50 [3] | IC50 [4] |
| --- | --- | --- | --- | --- |
| CCOC(=O)c1cc(O)c(=O)c2cc(O)c(O)cc2c1 | 51.5 µM | 50 µM | – | – |
| COc1c(O)cc2cccc(OC)c(=O)c2c1OC | > 100 µM | – | – | – |
| Cc1cc2c(C(C)C)c(O)c(O)c(C=O)c2c(O)c1-c1c(C)cc2c(C(C)C)c(O)c(O)c(C=O)c2c1O [GOSSYPOL] | – | 8.4 µM | 0.5 µM | 13.2 µM |
| O=C(O)c1cc(O)c(=O)c2cc(O)c(O)cc2c1 | 22.9 µM | – | – | – |
| O=c1c(O)cccc2cc(O)c(O)c(O)c12 [PURPUROGALLIN] | 6.5 µM | – | – | – |

More lines, main results first:

| IC50 [1] | Structure (SMILES) | IC50 [2] | IC50 [3] | IC50 [4] |
| --- | --- | --- | --- | --- |
| 30 µM | COC(=O)c1cc(O)c(=O)c2cc(O)c(O)cc2c1 | – | – | – |
| > 100 µM | COc1cc2cccc(OC)c(=O)c2c(OC)c1OC | – | – | – |
